Data: publication PMC4306959 (Scientific Reports, 2015)

Key:
JNK3α1L144I = JNK3α1L144I (Homo sapiens, UniProt P53779, L144I); test: HTRF enzyme inhibition assay, JNK3 L144I mutant; type: biochemical; details: read-out: Km value of ATP for JNK3 L144I
Outline: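 Human JNK3 39–402 L144I, made by PCR mutagenesis and expressed like WT, activated for 2 h at 30°C with MKK4/MKK7 (100 nM each) in HEPES pH 7.5, MgCl2, DTT, 200 μM ATP; activation checked by MS and Western. HTRF at 0.75 nM enzyme, 0.5 μM biotinylated FL-ATF-2, 1.25 μM ATP, 1 h. Top concentration 10,000 nM.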

JNK3 = details: cited from earlier work
JNK2 = details: cited from earlier work

Chain of JNK3α1L144I (P53779 39-402 L144I): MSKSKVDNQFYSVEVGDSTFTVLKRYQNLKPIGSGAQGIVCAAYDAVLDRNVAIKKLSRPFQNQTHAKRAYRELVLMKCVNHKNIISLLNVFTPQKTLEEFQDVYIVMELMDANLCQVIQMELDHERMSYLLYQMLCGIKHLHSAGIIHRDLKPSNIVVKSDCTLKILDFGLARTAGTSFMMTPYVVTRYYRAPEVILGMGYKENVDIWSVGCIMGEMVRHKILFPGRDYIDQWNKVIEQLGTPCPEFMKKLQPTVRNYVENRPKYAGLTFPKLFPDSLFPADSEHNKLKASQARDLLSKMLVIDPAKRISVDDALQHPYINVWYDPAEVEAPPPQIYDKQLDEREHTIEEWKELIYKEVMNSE

Row | Km (JNK3α1L144I) [µM] | Structure (SMILES) | Selectivity for JNK3 compared to JNK1 (JNK3) [fold] | Selectivity for JNK2 compared to JNK1 (JNK2) [fold]
1 | 2.9 | Nc1ncnc2c1ncn2[C@@H]1O[C@H](COP(=O)(O)OP(=O)(O)OP(=O)(O)O)[C@@H](O)[C@H]1O [ATP] |  | 
2 |  | Cn1c(NC[C@@H](N)Cc2ccccc2)nc(-c2ccncc2)c(-c2ccc3ccccc3c2)c1=O [AMG-548] | 188 | 294
